Active and inactive are the calls of the source. The rule behind the calls is not given here.
Key:
DU-145 = assay: Antiproliferative activity against human DU145 after 48 hrs by SRB assay; type: functional, cell-based; settings: DU-145, 48 h
L1210 = assay: Antiproliferative activity against mouse L1210 after 48 hrs by SRB assay; type: functional, cell-based; settings: L1210, 48 h
CHO-VV 3-2 [1] = assay: Antiproliferative activity against colchicine and vinblastine-resistant CHO-VV 3-2 cells after 48 hrs by SRB assay; type: functional, cell-based; settings: Cricetulus griseus, CHO-VV 3-2, 48 h
Summary of the method: (§1)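 Adherent cells were seeded per line (e.g. HT-29 5000, M21 3500, MCF7 7500, CHO and CHO-VV 3-2 and CHO-TAX 5-6 1000 cells/well) and grown 24 h at 37 °C, 5% CO₂. DMSO-solubilized drug was diluted in medium and added at 1000–0.98 nM for 48 h. Cells were fixed with cold 10% TCA and stained with 0.1% sulforhodamine B, with absorbance read at 530–565 nm.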

SK-OV-3 = assay: Antiproliferative activity against human SKOV3 after 48 hrs by SRB assay; type: functional, cell-based; settings: SK-OV-3, 48 h; summary of the method: as §1
CHO-TAX 5-6 [2] = assay: Antiproliferative activity against paclitaxel-resistant CHO-TAX 5-6 cells after 48 hrs by SRB assay; type: functional, cell-based; settings: Cricetulus griseus, CHO-TAX 5-6, 48 h; summary of the method: as §1
M21 [3] = assay: Disruption of cytoskeleton microtubule structure of human M21 cells at 5 times IC50 after 16 hrs by indirect immunofluorescence assay; type: functional, cell-based
Summary of the method: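 Cells were fixed in 3.7% formaldehyde, permeabilized with saponin, and stained with anti-β-tubulin TUB 2.1, Alexa-488 anti-mouse secondary and DAPI. Fluorescence microscopy was used for imaging.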

HT-1080 [4] = assay: Antitumor activity against human HT1080 cells xenografted in chicken chorioallantoic membrane assessed as inhibition of tumor growth at 3 ug, iv measured on day 17 by CAM assay; type: functional
Summary of the method: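 Fertilized chicken eggs were incubated 10 days, then 3.5 × 10⁵ HT-1080 cells/egg were applied to the exposed chorioallantoic membrane. On day 11, drug was given iv in DMSO diluted in excipient (ethanol:cremophor:PBS 6.25:6.25:87.5). Read-out was tumor wet weight as % of untreated eggs, plus chick mortality. Data were pooled from two independent experiments of 10–12 eggs each.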

MCF7 = assay: Antiproliferative activity against human MCF7 cells after 48 hrs by SRB assay; type: functional, cell-based; settings: MCF7, 48 h; summary of the method: as §1
M21 [5] = assay: Antiproliferative activity against human M21 cells after 48 hrs by SRB assay; type: functional, cell-based; settings: M21, 48 h; summary of the method: as §1
K562 = assay: Antiproliferative activity against human K562 after 48 hrs by SRB assay; type: functional, cell-based; settings: K562, 48 h
M21 [6] = assay: Cell cycle arrest in human M21 cells assessed as accumulation at S phase at 5 times IC50 after 24 hrs using propidium iodide staining by flow cytometric analysis (reference value: 30%); type: functional
Summary of the method: (§2)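 Cells were trypsinized, fixed in ice-cold ethanol, treated with RNase, and stained with propidium iodide (1 mg/mL stock) for 1 h on ice. Cell-cycle distribution was measured by flow cytometry.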

[7] = Antiproliferative activity against human multidrug-resistant CEM/VLB cells after 48 hrs by SRB assay; type: functional
[8] = Toxicity against fertilized chicken embryo assessed as mortality at 3 ug, iv by CAM assay; type: organism-based, Gallus gallus; settings: in vivo, read-out: Activity
Summary of the method: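 HT-1080 fibrosarcoma cells (3.5 × 10⁵ cells/egg) grafted onto the chorioallantoic membrane of fertilized chicken eggs (10 days preincubation). On day 11, drug in DMSO diluted into excipient (ethanol:cremophor:PBS 6.25:6.25:87.5) given iv at 3 µg per egg. Chick mortality recorded over 7-day tumor growth period. Untreated eggs as negative controls and for normalization. Cumulative results from two independent experiments, 10–12 eggs each.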

M21 [9] = assay: Cell cycle arrest in human M21 cells assessed as accumulation at G2/M phase at 5 times IC50 after 24 hrs using propidium iodide staining by flow cytometric analysis (reference value: 9%); type: functional; summary of the method: as §2
HT-29 = assay: Antiproliferative activity against human HT-29 cells after 48 hrs by SRB assay; type: functional, cell-based; settings: HT-29, 48 h; summary of the method: as §1
CHO-TAX 5-6 [10] = assay: Ratio of IC50 for paclitaxel-resistant CHO-TAX 5-6 cells to IC50 for CHO cells; type: functional, Cricetulus griseus
Summary of the method: (§3)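 Each ratio is the IC50 in the resistant line divided by the IC50 in its parental line (CHO for CHO-TAX 5-6 and CHO-VV 3-2; CEM for CEM-VLB).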

M21 [11] = assay: Cell cycle arrest in human M21 cells assessed as accumulation at G0/G1 phase at 5 times IC50 after 24 hrs using propidium iodide staining by flow cytometric analysis (reference value: 61%); type: functional; summary of the method: as §2
CHO-VV 3-2 [12] = assay: Ratio of IC50 for colchicine and vinblastine-resistant CHO-VV 3-2 cells to IC50 for CHO cells; type: functional, Cricetulus griseus; summary of the method: as §3
CCRF-CEM [13] = assay: Ratio of IC50 for human multidrug-resistant CEM/VLB cells to IC50 for human CEM cells; type: functional; summary of the method: as §3
[14] = Antiproliferative activity against mouse P388D1 after 48 hrs by SRB assay; settings: P388D1, 48 h
CHO = assay: Antiproliferative activity against Chinese hamster CHO after 48 hrs by SRB assay; settings: Cricetulus griseus
[15] = Antiproliferative activity against mouse B16F0 after 48 hrs by SRB assay
HT-1080 [16] = assay: Antiproliferative activity against human HT1080 after 48 hrs by SRB assay; type: functional, cell-based; settings: HT-1080, 48 h; summary of the method: as §1
CCRF-CEM [17] = assay: Antiproliferative activity against human CEM after 48 hrs by SRB assay; type: functional, cell-based
MDA-MB-231 [18] = assay: Antiproliferative activity against human MDA-MB-231 after 48 hrs by SRB assay; type: functional, cell-based; settings: MDA-MB-231, 48 h
MDA-MB-231 [19] = assay: Displacement of N,N'-ethylenebis(iodoacetamide) from beta-tubulin colchicine-binding site in human MDA-MB-231 cells at 1000 times IC50 preincubated for 2 hrs before N,N'-ethylenebis(iodoacetamide) addition measured after 1.5 hrs by chemiluminescence assay; type: cell-based
Summary of the method: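 EBI (100, final) was added for 1.5 h at 37 °C with drug present; control was 0.5% DMSO. Sonicated lysates (20 µg protein) were run on 10% SDS-PAGE and blotted with anti-β-tubulin TUB 2.1. The β-tubulin–EBI adduct was scored by ECL.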

SMILES	IC50 (DU-145)	IC50 (L1210)	IC50 (CHO-VV 3-2 [1])	IC50 (SK-OV-3)	IC50 (CHO-TAX 5-6 [2])	Activity (M21 [3])	IC50 (MCF7)	IC50 (M21 [5])	IC50 (K562)	Activity (M21 [6])	IC50 [7]	mortality [8]	Activity (M21 [9])	IC50 (HT-29)	Ratio IC50 (CHO-TAX 5-6 [10])	Activity (M21 [11])	Ratio IC50 (CHO-VV 3-2 [12])	Ratio IC50 (CCRF-CEM [13])	IC50 [14]	IC50 (CHO)	other results
O=C1NCCN1c1ccc(S(=O)(=O)Nc2cccc(Br)c2)cc1	340 nM	99 nM	270 nM	170 nM	76 nM	Active	100 nM	59 nM	87 nM	20%	250 nM	24%	78%	77 nM	0.3	2%	1.1	2.3	90 nM	250 nM	growth inhibition (GI) (HT-1080 [4]): 19%; IC50 [15]: 270 nM; IC50 (HT-1080 [16]): 170 nM; IC50 (CCRF-CEM [17]): 110 nM; IC50 (MDA-MB-231 [18]): 290 nM; Activity (MDA-MB-231 [19]): Active
COc1cc(NS(=O)(=O)c2ccc(N3CCNC3=O)cc2)cc(OC)c1	700 nM	110 nM	690 nM	170 nM	220 nM	Active	170 nM	60 nM	110 nM	28%	1010 nM	13%	59%	78 nM	0.67	13%	2.1	5.9	200 nM	330 nM	growth inhibition (GI) (HT-1080 [4]): 31%; IC50 [15]: 280 nM; IC50 (HT-1080 [16]): 150 nM; IC50 (CCRF-CEM [17]): 170 nM; IC50 (MDA-MB-231 [18]): 340 nM; Activity (MDA-MB-231 [19]): Active
O=C1NCCN1c1ccc(S(=O)(=O)Nc2ccc3[nH]ccc3c2)cc1	1370 nM	260 nM	1860 nM	280 nM	640 nM	Active	170 nM	87 nM	340 nM	22%	4840 nM	8%	51%	130 nM	0.49	27%	1.4	12	520 nM	1310 nM	inhibition (HT-1080 [4]): inactive; IC50 [15]: 770 nM; IC50 (HT-1080 [16]): 230 nM; IC50 (CCRF-CEM [17]): 410 nM; IC50 (MDA-MB-231 [18]): 3600 nM; Activity (MDA-MB-231 [19]): Active
CCc1cccc(NS(=O)(=O)c2ccc(N3CCNC3=O)cc2)c1	730 nM	200 nM	250 nM	230 nM	140 nM	Active	130 nM	82 nM	230 nM	5%	450 nM	11%	95%	110 nM	0.61	0%	1.1	2.3	250 nM	230 nM	growth inhibition (GI) (HT-1080 [4]): 45%; IC50 [15]: 270 nM; IC50 (HT-1080 [16]): 200 nM; IC50 (CCRF-CEM [17]): 200 nM; IC50 (MDA-MB-231 [18]): 1410 nM; Activity (MDA-MB-231 [19]): Active
Cc1cc(C)cc(NS(=O)(=O)c2ccc(N3CCNC3=O)cc2)c1	430 nM	110 nM	250 nM	190 nM	120 nM	Active	100 nM	63 nM	110 nM	21%	400 nM	8%	78%	82 nM	0.57	1%	1.2	2.4	210 nM	210 nM	inhibition (HT-1080 [4]): inactive; IC50 [15]: 260 nM; IC50 (HT-1080 [16]): 150 nM; IC50 (CCRF-CEM [17]): 170 nM; IC50 (MDA-MB-231 [18]): 1220 nM; Activity (MDA-MB-231 [19]): Active
COc1cc(NS(=O)(=O)c2ccc(N3CCNC3=O)cc2)cc(OC)c1OC	51 nM	21 nM	> 250 nM	22 nM	170 nM	Active	18 nM	13 nM	19 nM	12%	> 250 nM	40%	74%	21 nM	0.89	12%	>1.3	>11	38 nM	190 nM	growth inhibition (GI) (HT-1080 [4]): 25%; IC50 [15]: 58 nM; IC50 (HT-1080 [16]): 17 nM; IC50 (CCRF-CEM [17]): 23 nM; IC50 (MDA-MB-231 [18]): 45 nM; Activity (MDA-MB-231 [19]): Active
